Results on six compounds are retold here after ChEMBL document CHEMBL1781932 (J Med Chem, 2011).

Each structure is given as a SMILES string. In brackets after ≈: the same amount, converted by molar mass. Where only a bound is given, the exact number is not on record here.

For orientation: MIC means the lowest concentration that inhibits growth of the organism.

What all share (type): functional
The test system of experiment [1] is Escherichia coli. The experiment in a line: Antimicrobial activity against tetracycline-resistant Escherichia coli isolate 155 harboring tetA gene by CLSI dilution method.
Experiment [2] relates to Enterococcus faecalis. The experiment in a line: Antimicrobial activity against tetracycline-susceptible Enterococcus faecalis isolate 103 by CLSI dilution method. Summed up: (§1)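 Broth microdilution per CLSI in fresh cation-adjusted Mueller Hinton broth, kept at 4 °C before testing, with defibrinated horse blood added as appropriate. Strains were from ATCC. MIC in µg/mL. Runs were accepted when comparator antibiotics against ATCC quality-control strains fell within recommended ranges.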

Experiment [3] relates to Klebsiella pneumoniae. Kind of experiment: Antimicrobial activity against tetracycline-resistant Klebsiella pneumoniae isolate 153 harboring tetA gene by CLSI dilution method.
For experiment [4], the system named is Klebsiella pneumoniae. Kind of experiment: Antimicrobial activity against tetracycline-susceptible Klebsiella pneumoniae isolate 109 by CLSI dilution method. Put shortly: as §1
In another experiment the test system is Acinetobacter baumannii. Kind of experiment: Antimicrobial activity against tetracycline-susceptible Acinetobacter baumannii isolate 110 by CLSI dilution method. Summed up: as §1
The test system of experiment [5] is Staphylococcus aureus. The experiment in a line: Antimicrobial activity against methicillin-, tetracycline-resistant Staphylococcus aureus isolate 161 harboring tetM gene by CLSI dilution method.
For experiment [6], the system named is Staphylococcus aureus. The experiment in a line: Antimicrobial activity against tetracycline-susceptible Staphylococcus aureus isolate 101 by CLSI dilution method.
For experiment [7], the system named is Staphylococcus aureus. The experiment in a line: Antimicrobial activity against tetracycline-resistant Staphylococcus aureus isolate 158 harboring tetK gene by CLSI dilution method.
Another experiment relates to Pseudomonas aeruginosa. The experiment in a line: Antimicrobial activity against tetracycline-susceptible Pseudomonas aeruginosa isolate 111 by CLSI dilution method. Summed up: as §1
Experiment [8] relates to Escherichia coli. Kind of experiment: Antimicrobial activity against tetracycline-susceptible Escherichia coli isolate 107 by CLSI dilution method. Put shortly: as §1
In experiment [9] the test system is Enterococcus faecalis. The experiment in a line: Antimicrobial activity against tetracycline-resistant Enterococcus faecalis isolate 159 harboring […] gene by CLSI dilution method.
In another experiment the test system is Enterobacter cloacae. Kind of experiment: Antimicrobial activity against tetracycline-susceptible Enterobacter cloacae isolate 108 by CLSI dilution method. Summed up:
as §1

For experiment [10], the system named is Streptococcus pneumoniae. Kind of experiment: Antimicrobial activity against tetracycline-resistant Streptococcus pneumoniae isolate 160 harboring tetM gene by CLSI dilution method.
Experiment [11] concerns Streptococcus pneumoniae. The experiment in a line: Antimicrobial activity against tetracycline-susceptible Streptococcus pneumoniae isolate 106 by CLSI dilution method. Summed up: as §1

Regarding `CN(C)[C@@H]1C(O)=C(C(N)=O)C(=O)[C@@]2(O)C(O)=C3C(=O)c4c(cc5ccc(CN6CC(O)C6)cc5c4O)C[C@H]3C[C@@H]12`, the MIC against Escherichia coli [1] turned out to be 8 mg/L (≈ 14.6 µM); against Enterococcus faecalis [2] it was 0.5 mg/L (≈ 0.91 µM); against Klebsiella pneumoniae [3] it was 8 mg/L (≈ 14.6 µM); with Klebsiella pneumoniae [4], 4 mg/L (≈ 7.28 µM); with Acinetobacter baumannii it was 4 mg/L (≈ 7.28 µM); against Staphylococcus aureus [5] it was 4 mg/L (≈ 7.28 µM). Further, the minimal inhibitory concentration (MIC) against Staphylococcus aureus [6] was 0.5 mg/L (≈ 0.91 µM); against Staphylococcus aureus [7] it was 1 mg/L (≈ 1.82 µM); in the experiment on Pseudomonas aeruginosa, 32 mg/L (≈ 58.2 µM); with Escherichia coli [8], 1 mg/L (≈ 1.82 µM); against Enterococcus faecalis [9], 4 mg/L (≈ 7.28 µM); with Enterobacter cloacae it was 2 mg/L (≈ 3.64 µM). Besides, the minimum inhibitory concentration (MIC) against Streptococcus pneumoniae [10] came to 0.5 mg/L (≈ 0.91 µM); with Streptococcus pneumoniae [11], 0.0625 mg/L (≈ 0.114 µM).

Consider `COCCNCc1ccc2c(N(C)C)c3c(c(O)c2c1)C(=O)C1=C(O)[C@]2(O)C(=O)C(C(N)=O)=C(O)[C@@H](N(C)C)[C@@H]2C[C@@H]1C3`, for which the MIC was 32 mg/L (≈ 53.8 µM) against Escherichia coli [1]; 1 mg/L (≈ 1.68 µM) with Enterococcus faecalis [2]; 32 mg/L (≈ 53.8 µM) against Klebsiella pneumoniae [3]; 16 mg/L (≈ 26.9 µM) in the experiment on Klebsiella pneumoniae [4]; 2 mg/L (≈ 3.36 µM) against Acinetobacter baumannii; 8 mg/L (≈ 13.5 µM) in the experiment with Staphylococcus aureus [5]. Also, the minimum inhibitory concentration (MIC) was 0.5 mg/L (≈ 0.841 µM) in the experiment with Staphylococcus aureus [6]; 0.5 mg/L (≈ 0.841 µM) in the experiment on Staphylococcus aureus [7]; over 32 mg/L against Pseudomonas aeruginosa; 4 mg/L (≈ 6.73 µM) in the experiment with Escherichia coli [8]; 8 mg/L (≈ 13.5 µM) in the experiment with Enterococcus faecalis [9]; 16 mg/L (≈ 26.9 µM) in the experiment with Enterobacter cloacae. Moreover, the MIC is 1 mg/L (≈ 1.68 µM) with Streptococcus pneumoniae [10] and 0.0625 mg/L (≈ 0.105 µM) in the experiment with Streptococcus pneumoniae [11].

In the case of `CN(C)c1c2c(c(O)c3cc(F)ccc13)C(=O)C1=C(O)[C@]3(O)C(=O)C(C(N)=O)=C(O)[C@@H](N(C)C)[C@@H]3C[C@@H]1C2`, the minimal inhibitory concentration (MIC) against Escherichia coli [1] is over 32 mg/L; against Enterococcus faecalis [2], 0.25 mg/L (≈ 0.476 µM); against Klebsiella pneumoniae [3], over 32 mg/L; in the experiment with Klebsiella pneumoniae [4], over 32 mg/L; in the experiment with Acinetobacter baumannii, 16 mg/L (≈ 30.4 µM); in the experiment on Staphylococcus aureus [5], 1 mg/L (≈ 1.9 µM). The minimum inhibitory concentration (MIC) with Staphylococcus aureus [6] is 0.25 mg/L (≈ 0.476 µM); against Staphylococcus aureus [7], 0.125 mg/L (≈ 0.238 µM); with Pseudomonas aeruginosa it was over 32 mg/L; with Escherichia coli [8], over 32 mg/L; in the experiment with Enterococcus faecalis [9], 0.25 mg/L (≈ 0.476 µM); in the experiment with Enterobacter cloacae, over 32 mg/L. Besides, the MIC turned out to be 4 mg/L (≈ 7.61 µM) in the experiment on Streptococcus pneumoniae [10] and 2 mg/L (≈ 3.81 µM) in the experiment with Streptococcus pneumoniae [11].

In the case of `COCCOc1c2c(c(O)c3cc(CN4CCC4)ccc13)C(=O)C1=C(O)[C@]3(O)C(=O)C(C(N)=O)=C(O)[C@@H](N(C)C)[C@@H]3C[C@@H]1C2`, the minimum inhibitory concentration (MIC) in the experiment on Escherichia coli [1] is 32 mg/L (≈ 52.7 µM); with Enterococcus faecalis [2] it was 0.5 mg/L (≈ 0.823 µM); in the experiment with Klebsiella pneumoniae [3] it was over 32 mg/L; against Klebsiella pneumoniae [4] it was 8 mg/L (≈ 13.2 µM); against Acinetobacter baumannii, 4 mg/L (≈ 6.58 µM); against Staphylococcus aureus [5] it was 2 mg/L (≈ 3.29 µM). The minimal inhibitory concentration (MIC) in the experiment with Staphylococcus aureus [6] is 0.25 mg/L (≈ 0.411 µM); in the experiment on Staphylococcus aureus [7], 0.5 mg/L (≈ 0.823 µM); against Pseudomonas aeruginosa, over 32 mg/L; against Escherichia coli [8], 2 mg/L (≈ 3.29 µM); with Enterococcus faecalis [9], 2 mg/L (≈ 3.29 µM); against Enterobacter cloacae it was 8 mg/L (≈ 13.2 µM). The minimal inhibitory concentration (MIC) with Streptococcus pneumoniae [10] is 0.25 mg/L (≈ 0.411 µM); against Streptococcus pneumoniae [11], 0.0313 mg/L (≈ 0.0515 µM).

In the case of `CNCc1ccc2cc3c(c(O)c2c1)C(=O)C1=C(O)[C@]2(O)C(=O)C(C(N)=O)=C(O)[C@@H](N(C)C)[C@@H]2C[C@@H]1C3`, the MIC with Escherichia coli [1] was determined as 16 mg/L (≈ 31.5 µM); against Enterococcus faecalis [2], 0.5 mg/L (≈ 0.985 µM); against Klebsiella pneumoniae [3], 8 mg/L (≈ 15.8 µM); with Klebsiella pneumoniae [4], 4 mg/L (≈ 7.88 µM); with Acinetobacter baumannii, 4 mg/L (≈ 7.88 µM); in the experiment with Staphylococcus aureus [5] it was 4 mg/L (≈ 7.88 µM). For the same compound, the MIC in the experiment with Staphylococcus aureus [6] is 0.5 mg/L (≈ 0.985 µM); with Staphylococcus aureus [7] it was 1 mg/L (≈ 1.97 µM); in the experiment on Pseudomonas aeruginosa, 16 mg/L (≈ 31.5 µM); in the experiment on Escherichia coli [8] it was 1 mg/L (≈ 1.97 µM); in the experiment on Enterococcus faecalis [9], 4 mg/L (≈ 7.88 µM); with Enterobacter cloacae, 2 mg/L (≈ 3.94 µM). Also, the minimum inhibitory concentration (MIC) turned out to be 1 mg/L (≈ 1.97 µM) with Streptococcus pneumoniae [10] and 0.0625 mg/L (≈ 0.123 µM) with Streptococcus pneumoniae [11].

With `CCCNCc1ccc2cc3c(c(O)c2c1)C(=O)C1=C(O)[C@]2(O)C(=O)C(C(N)=O)=C(O)[C@@H](N(C)C)[C@@H]2C[C@@H]1C3`, the minimum inhibitory concentration (MIC) against Escherichia coli [1] was found to be 4 mg/L (≈ 7.47 µM); with Enterococcus faecalis [2] it was 0.5 mg/L (≈ 0.934 µM); against Klebsiella pneumoniae [3], 4 mg/L (≈ 7.47 µM); against Klebsiella pneumoniae [4], 2 mg/L (≈ 3.73 µM); in the experiment on Acinetobacter baumannii, 1 mg/L (≈ 1.87 µM); in the experiment with Staphylococcus aureus [5], 2 mg/L (≈ 3.73 µM). The minimum inhibitory concentration (MIC) was determined as 0.5 mg/L (≈ 0.934 µM) in the experiment on Staphylococcus aureus [6]; 0.25 mg/L (≈ 0.467 µM) in the experiment with Staphylococcus aureus [7]; 32 mg/L (≈ 59.7 µM) in the experiment with Pseudomonas aeruginosa; 1 mg/L (≈ 1.87 µM) with Escherichia coli [8]; 4 mg/L (≈ 7.47 µM) against Enterococcus faecalis [9]; 2 mg/L (≈ 3.73 µM) against Enterobacter cloacae. The MIC came out at 0.25 mg/L (≈ 0.467 µM) against Streptococcus pneumoniae [10] and 0.0156 mg/L (≈ 0.0291 µM) with Streptococcus pneumoniae [11].
